Screens (PubChem BioAssay)
5HT1E ag: activates the human 5-HT1E serotonin receptor; P28566; CHO 5-HT1E Ga15 NFAT-bla reporter, FRET; 0% DMSO wells, 100% control agonist wells; activation, % at 6 µM; 0.69% of 65,000 active;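 active = activation above a set limit, the screen-wide mean activation plus 3 SD, cut at about 8.5% in these data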
5HT1a ag: agonists of human 5-HT1a serotonin receptor; CHO 5-HT1a Ga15 NFAT-bla reporter, FRET ratio; 0% basal, 100% maximal reference agonist; P08908; 0.56% of 65,000 active; AID 567; activation, % at 10 µM;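 active = activation above the screen-wide mean activation plus 3 SD, cut at about 19% in these data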
Target sequence (P08908 whole entry, looked up): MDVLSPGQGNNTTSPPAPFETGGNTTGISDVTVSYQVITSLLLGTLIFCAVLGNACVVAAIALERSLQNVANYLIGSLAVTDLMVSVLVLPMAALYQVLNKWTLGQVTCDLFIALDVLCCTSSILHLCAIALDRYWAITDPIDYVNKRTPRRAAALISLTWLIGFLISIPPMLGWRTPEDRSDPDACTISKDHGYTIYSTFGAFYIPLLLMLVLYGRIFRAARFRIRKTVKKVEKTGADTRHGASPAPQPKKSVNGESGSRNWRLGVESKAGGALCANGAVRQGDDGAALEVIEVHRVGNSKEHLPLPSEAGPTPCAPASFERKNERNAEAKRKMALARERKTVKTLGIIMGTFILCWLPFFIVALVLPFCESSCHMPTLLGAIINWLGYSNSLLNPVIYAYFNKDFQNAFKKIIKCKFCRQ
S1P1 ag-PAM: agonists and agonism potentiators of human S1P1 receptor; AID 449; activation, % at 9.5 µM; 0.57% of 56,000 active; P21453; S1P1 CRE-bla cells, forskolin, beta-lactamase FRET, potentiator mode; S1P1 agonist co-added at EC20, 2 nM; 100% = saturating reference agonist, 0% = basal;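 active = activation above a cutoff set at the mean activation of all tested compounds plus 3 SD, cut at about 54% in these data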;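 also: forskolin at 4 µM as EC80 and the EC20 agonist is SEW2871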
S1P3 agonist: activates the human S1P3 receptor; Q99500; S1P3 NFAT-BLA reporter cells, agonism, FRET ratio; relative to 1 µM S1P, basal subtracted; activation, % at 4.5 µM; 0.1% of 60,000 active;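 active = activation above the screen-wide mean plus 3 SD, cut at about 4.5% in these data, passing the limit was not always enough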
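material = human S1P3 NFAT-BLA reporter CHO cells | schedule = 4 h compound at 37 °C, 2 h substrate at RT | measured by = fluorescent BLA substrate, ex 405 nm, em 460/535 nm ratio | controls = 1 µM S1P reference | replication = primary once, confirmation triplicate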
5-HT1A blocker: 5-HT1a (human) receptor antagonism. AID 612. inhibition, % at 10 µM. CHO 5-HT1a Ga15 NFAT-bla reporter, antagonist mode. 0.68% of 62,000 active;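 active = inhibition above the mean of all tested compounds plus 3 SD, cut at about 43% in these data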;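 also: receptor stimulated by 5-CT agonist at 100 nM near EC80; beta-lactamase reporter measured by ratiometric fluorescence of a cleavable substrate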
HTR1E antagonist: 5-HT1E (human) receptor antagonism | P28566 | CHO 5-HT1E Ga15 NFAT-bla reporter, FRET, antagonist | inhibition, % at 6 µM | 0.99% of 65,000 active | AID 571;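 active = inhibition above a set limit, the mean inhibition across every tested compound plus 3 SD, cut at about 29% in these data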;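 also: signal is the 460 over 535 nm emission ratio of beta-lactamase substrate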
Numbers stand for hits; . = inactive; / = no result given. Most compounds without a hit are left out; they make up all but 3% or so of the library.

SMILES	5HT1E ag	5HT1a ag	S1P1 ag-PAM	S1P3 agonist	5-HT1A blocker	HTR1E antagonist
Cc1ccc(C2C(C(=O)c3cc4ccccc4o3)=C(O)C(=O)N2CCCN(C)C)cc1 (centres undefined)	.	.	.	.	/	.
O=C(CSc1nc2ccccc2o1)Nc1nc2ccccc2s1	.	.	.	.	.	.
CCc1ccccc1OCCCCN1CCCC1	12	.	/	.	.	.
CCCCSc1nc(N)c(C#N)c(-c2cccs2)c1C#N	.	.	.	.	/	32
Cc1ccc(C)c(-n2nnnc2Sc2nnnn2-c2ccccc2)c1	.	.	.	.	46	.
Cc1cc(NC(=O)COC(=O)c2ccc(S(=O)(=O)N3CCCc4ccccc43)cc2)no1	.	.	.	.	.	32
COc1ccc(S(=O)(=O)Nc2ccc3c(c2)OCCO3)cc1Cl	.	.	.	.	.	.
COC(=O)c1nc2n(n1)C(c1cc(OC)ccc1OC)C(C(=O)OC1CCCCC1)=C(C)N2 (centres undefined)	.	.	/	/	.	.
COc1ccc(-n2c(SCC(=O)N3CCN(c4ccccc4)CC3)nc3c(c2=O)SCC3)cc1	.	.	.	.	.	.
COc1ccccc1-n1cnc2cc(NCc3ccco3)ccc21	.	.	.	.	.	34
COc1ccc(N=c2scc(-c3ccc(S(=O)(=O)N4CCOCC4)cc3)n2CCCO)cc1	.	.	101	.	.	.
CN1C(=O)CC(N2CCN(CCN=CC3=C(O)CC(C)(C)CC3=O)CC2)C1=O (centres undefined)	.	.	.	.	55	.
CC1CN(C(=O)Cc2ccc(-c3ccccc3)cc2)CC(C)O1 (centres undefined)	.	.	.	.	.	.
CCCc1nc2oc3c(NCCOCCO)ncnc3c2c2c1COC(C)(C)C2	.	.	.	.	.	30
CC1=C(C#N)C(C(F)(F)F)(C(F)(F)F)N=C(c2ccco2)N1	.	.	/	.	.	.
COc1ccc(-c2nnc(NC(=O)c3ccc(S(=O)(=O)N4CCCc5ccccc54)cc3)o2)cc1	.	.	.	.	62	.
CC(=O)NC1C(=O)N(CCc2ccccc2)c2ccccc21 (centres undefined)	14	.	.	.	.	.
COc1cccc(N2CCN(c3ncnc4c3[nH]c3ccccc34)CC2C)c1 (centres undefined)	.	.	.	.	/	91
O=C(CN1CCN(Cc2ccccc2)CC1)c1ccc(Br)cc1	.	22	.	.	.	.
COc1ccc(-n2c(C)c(C(C)=O)c3cc(O)ccc32)cc1	.	.	76	.	/	.
CCCNC(=O)c1ccc2c(c1)ncn2-c1ccccc1OC	.	.	.	.	.	.
CC(C)c1nnc(NC(=O)Cn2nc(-c3ccc4c(c3)OCCO4)ccc2=O)s1	14	.	.	.	.	.
CC1CC(C)(C)Nc2ccc(OC(=O)c3ccco3)cc21 (centres undefined)	.	.	.	.	51	40
CCOc1ccc(Nc2cc(C)nc(-n3nc(C)cc3C)n2)cc1	.	.	.	.	52	80
O=C(Cc1cccs1)Nc1nc2ccccc2s1	.	64	.	.	.	.
SMILES	5HT1E ag	5HT1a ag	S1P1 ag-PAM	S1P3 agonist	5-HT1A blocker	HTR1E antagonist
CC(C)Cn1c(SCC(=O)c2ccc(Cl)s2)nnc1-c1ccco1	.	.	.	.	.	.
CCC(=O)N1CCN(c2ccc(Cl)cc2NC(=O)c2ccc(Br)o2)CC1	.	.	.	.	.	.
O=C(c1cccc(S(=O)(=O)N2CCCC2)c1)c1nnc(-c2ccncc2)o1	.	.	.	.	.	.
Cc1cccc(N2CCN(C(=O)Cc3c(C(=O)O)[nH]c4ccc(Cl)cc34)CC2)c1C	60	.	.	.	.	.
CCOc1ccccc1NC(=O)CSc1nccn1-c1ccccc1	.	.	.	.	.	.
CCOc1cc(C2c3c(oc4cc(C)c(Cl)cc4c3=O)C(=O)N2Cc2ccco2)ccc1O (centres undefined)	9.8	.	.	.	.	.
Cc1nn(C)c(C)c1NC(=O)c1ccc(S(=O)(=O)N(C)C)cc1	.	.	/	.	.	.
Clc1ccc(C(c2nnnn2C2CCCC2)N2CCSCC2)cc1 (centres undefined)	.	.	.	.	50	.
C=C(CC)C(=O)c1ccc(OCC(=O)O)c(Cl)c1Cl	.	.	.	.	/	.
CCOC(=O)c1c(C)[nH]c(C(=O)C(C)OC(=O)c2cccc(OCc3c(C)noc3C)c2)c1C (centres undefined)	.	.	101	.	.	.
O=C1CC(Sc2nnc(-c3ccccc3O)o2)C(=O)N1c1ccccc1 (centres undefined)	.	.	.	.	.	.
CSc1nc2[nH]c3c(c2c2nnnn12)CCCC3	.	.	.	.	/	36
c1ccc(-c2nnc(N3CCOCC3)nc2-c2ccccc2)cc1	.	.	.	31	.	.
CCN1C(=O)NC(c2cc(Br)ccc2OC)C(C(=O)OC)=C1C (centres undefined)	.	.	.	.	.	.
CC(=O)NCCc1ccc(S(=O)(=O)Nc2cccnc2)cc1	.	.	.	.	.	.
COc1ccc2c(c1)CCc1c(C(=O)Nc3ccc(OC)c(OC)c3)noc1-2	.	.	104	.	.	.
O=C1C2C(C(=O)N1Cc1cccnc1)C1C=CC2C12CC2 (centres undefined)	.	.	/	.	.	.
Cc1ccc(S(=O)(=O)C2(C(=O)Nc3cccc(F)c3)CC2)cc1	.	.	.	.	.	.
N=c1c(C(=O)NCc2ccc(F)cc2)cc2c(=O)n3ccccc3nc2n1CC1CCCO1 (centres undefined)	9.1	30	.	.	.	.
CCN1C(=O)C(O)(C2COC(C)(C)CC2=O)c2cc(Br)ccc21 (centres undefined)	.	.	.	.	.	.
Cn1c(-c2ccccc2)cc2c3no[n+]([O-])c3ccc21	.	.	.	.	44	34
CCCOc1ccc(C2C(=O)N(C3CCCCC3)CC(=O)N2C2CC2)cc1OC (centres undefined)	.	.	/	/	.	.
CCOc1ccccc1N1CCN(Cc2cccc(OC)c2O)CC1	.	.	/	.	.	.
CCn1c(Cc2ccccc2)nnc1SCC(=O)Nc1ccc(S(N)(=O)=O)cc1	.	.	.	.	.	.
CC(=O)N1CCc2ccc(C(=O)CN3CCN(c4cccc(C)c4C)CC3)cc21	45.7	.	.	.	.	.
NC(=O)C1CCN(C(=O)CN2C(=O)c3ccccc3S2(=O)=O)CC1	.	.	.	.	.	.
O=C1c2[nH]nc(-c3ccccc3O)c2C(c2ccc(F)cc2)N1Cc1ccco1 (centres undefined)	.	.	.	.	53	.
CN(c1cc(=O)n2ccccc2n1)C1CCCCC1	.	30	.	.	.	.
Cc1ccc(NC(=O)Cn2nnc(C(=O)Nc3ccc(C)c(C)c3)c2N)cc1	.	.	/	/	.	36
